pKi: −log10 of the molar value.

The source of these data is ChEMBL document CHEMBL3745654, “N-Alkylated arylsulfonamides of (aryloxy)ethyl piperidines: 5-HT(7) receptor selectivity versus multireceptor profile” (Bioorg Med Chem, 2016).

Series [1] deals with Sodium-dependent serotonin transporter (Rattus norvegicus) (UniProt P31652). As to the kind of experiment: Displacement of [3H]-citalopram from rat cerebral cortex SERT at 1 uM. Format: tissue-based. (Loss of bound radioactivity is the signal in a displacement assay; it reports binding, not function.)
Series [2] in a line: Half life in mouse liver microsomes at 20 uM at pH 7.4 incubated for 15 mins by UPLC/MS analysis in presence of NADPH. Format: ADME. The method in brief:
(§1)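 Compound (20 µM) incubated with mouse liver microsomes (0.2 mg/ml) in 100 mM potassium phosphate, pH 7.4, 37 °C. Reaction started with NADPH-regenerating system; blank without NADPH run in parallel. Sampling at 5, 15, 30 and 60 min (some to 120 min), in duplicate. Levallorphan internal standard; UPLC/MS quantitation. t1/2 from ln % remaining vs time.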

Series [3] has as its target T1, 5-hydroxytryptamine receptor 1A (Homo sapiens, UniProt P08908).
T1 sequence (P08908 whole entry): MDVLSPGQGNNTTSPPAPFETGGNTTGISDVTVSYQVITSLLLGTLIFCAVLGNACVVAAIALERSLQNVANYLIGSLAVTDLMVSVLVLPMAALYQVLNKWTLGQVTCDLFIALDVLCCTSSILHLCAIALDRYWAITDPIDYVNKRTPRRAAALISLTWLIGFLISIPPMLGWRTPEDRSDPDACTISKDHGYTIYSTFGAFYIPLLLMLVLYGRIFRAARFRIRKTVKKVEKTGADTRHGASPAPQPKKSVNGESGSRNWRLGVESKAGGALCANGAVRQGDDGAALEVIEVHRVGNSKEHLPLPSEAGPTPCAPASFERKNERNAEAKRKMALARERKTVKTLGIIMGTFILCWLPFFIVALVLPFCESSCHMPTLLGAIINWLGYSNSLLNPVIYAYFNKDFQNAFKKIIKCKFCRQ
As to the kind of experiment: Displacement of [3H]-8-OH-DPAT from human 5-HT1A receptor expressed in HEK293 cells incubated for 1 hr. Format: cell-based. The method in brief:
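Membranes from HEK293 cells stably expressing human 5-HT1A receptor, with [3H]-8-OH-DPAT (187 Ci/mmol). Buffer: 50 mM Tris-HCl, 0.1 mM EDTA, 4 mM MgCl2, pargyline, 0.1% ascorbate. Incubation 1 h at room temperature, then filtration. Non-specific binding defined with 5-HT. Triplicates at 7–8 concentrations. Ki by Cheng–Prusoff.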

Series [4] has as its target 5-hydroxytryptamine receptor 2A (Homo sapiens, UniProt P28223). The series is described as follows: Displacement of [3H]-ketanserin from human 5-HT2A receptor expressed in HEK293 cells incubated for 1 hr. Type of series: cell-based. The method in brief: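 Membranes from HEK293 cells stably expressing human 5-HT2A receptor, with [3H]-ketanserin (66.9 Ci/mmol). Incubation 1 h at 37 °C, then rapid filtration and counting. Triplicates at 7–8 concentrations (10^-11 to 10^-4 M). Ki by Cheng–Prusoff; means of at least three experiments.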

For series [5], the target named is T2, 5-hydroxytryptamine receptor 2C (Homo sapiens) (UniProt P28335).
T2 sequence (whole entry): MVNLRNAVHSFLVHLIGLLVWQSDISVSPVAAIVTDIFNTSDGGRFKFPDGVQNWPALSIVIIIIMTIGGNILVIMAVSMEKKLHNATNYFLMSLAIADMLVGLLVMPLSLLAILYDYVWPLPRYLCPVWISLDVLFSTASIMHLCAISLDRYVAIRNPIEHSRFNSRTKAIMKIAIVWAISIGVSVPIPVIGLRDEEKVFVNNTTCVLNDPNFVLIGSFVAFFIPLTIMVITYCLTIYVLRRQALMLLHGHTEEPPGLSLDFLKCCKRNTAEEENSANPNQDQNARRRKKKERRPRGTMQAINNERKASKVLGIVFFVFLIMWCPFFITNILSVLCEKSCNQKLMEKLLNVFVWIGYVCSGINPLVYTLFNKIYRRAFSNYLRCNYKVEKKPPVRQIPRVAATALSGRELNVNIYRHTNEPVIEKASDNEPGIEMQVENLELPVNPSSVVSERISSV
As to the kind of experiment: Displacement of [3H]-mesulergine from human recombinant serotonin 5-HT2C receptor expressed in HEK293 cells at 1 uM incubated for 120 mins by scintillation counting method. Format: cell-based.

Series [6] can be described thus: Intrinsic clearance in mouse liver microsomes at 20 uM at pH 7.4 incubated for 15 mins by UPLC/MS analysis in presence of NADPH. Particulars: read-out: CLH. Type of series: ADME. (In general: Liver microsomes are vesicles of endoplasmic reticulum, rich in cytochrome P450 enzymes.)
The target of series [7] is 5-hydroxytryptamine receptor 7 (Homo sapiens, UniProt P34969). As to the kind of experiment: Antagonist activity at human 5-HT7B receptor expressed in HEK293 cells assessed as inhibition of 5-carboxamidotryptamine-induced cAMP production. Type of series: functional, cell-based. Summed up:
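HEK293 cells stably expressing human 5-HT7b receptor. Compound's ability to inhibit cAMP production induced by 10 nM 5-CT was measured in triplicate at 8 concentrations (10^-11 to 10^-4 M). Kb = IC50/(1 + A/EC50), where A is agonist concentration.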
(Changes in cAMP serve as a functional read-out for many G protein-coupled receptors.)

Series [8] deals with T3, Muscarinic acetylcholine receptor M1 (Homo sapiens) (UniProt P11229).
T3 sequence (whole entry): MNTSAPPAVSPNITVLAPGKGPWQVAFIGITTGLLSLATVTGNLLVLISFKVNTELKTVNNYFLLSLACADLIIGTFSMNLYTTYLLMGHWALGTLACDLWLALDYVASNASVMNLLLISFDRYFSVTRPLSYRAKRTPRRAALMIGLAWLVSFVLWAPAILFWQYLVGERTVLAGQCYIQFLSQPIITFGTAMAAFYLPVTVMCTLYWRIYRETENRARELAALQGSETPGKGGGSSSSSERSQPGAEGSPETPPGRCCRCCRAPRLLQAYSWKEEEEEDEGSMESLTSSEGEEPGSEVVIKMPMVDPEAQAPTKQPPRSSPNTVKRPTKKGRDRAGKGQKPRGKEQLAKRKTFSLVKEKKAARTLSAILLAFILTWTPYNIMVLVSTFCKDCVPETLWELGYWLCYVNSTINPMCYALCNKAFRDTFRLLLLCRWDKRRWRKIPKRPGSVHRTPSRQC
As to the kind of experiment: Displacement of [3H]-pirenzepine from human recombinant muscarinic M1 receptor expressed in CHO cells at 1 uM after 60 mins by Scintillation counting method. Type of series: cell-based.

Series [9] is described as follows: Metabolic stability in mouse liver microsomes assessed as retention time of compound at 20 uM at pH 7.4 incubated for 15 mins by UPLC/MS analysis in presence of NADPH. The note with it: pH 7.4, 0.25 h. Type of series: ADME. Summed up:
as §1

Series [10] deals with Histamine H1 receptor (Homo sapiens) (UniProt P35367). The series is described as follows: Displacement of [3H]-pyrilamine from human recombinant histamine H1 receptor expressed in HEK293 cells at 1 uM after 60 mins by Scintillation counting method. Format: cell-based.
Histamine H1 receptor (Homo sapiens), sequence (P35367 whole entry): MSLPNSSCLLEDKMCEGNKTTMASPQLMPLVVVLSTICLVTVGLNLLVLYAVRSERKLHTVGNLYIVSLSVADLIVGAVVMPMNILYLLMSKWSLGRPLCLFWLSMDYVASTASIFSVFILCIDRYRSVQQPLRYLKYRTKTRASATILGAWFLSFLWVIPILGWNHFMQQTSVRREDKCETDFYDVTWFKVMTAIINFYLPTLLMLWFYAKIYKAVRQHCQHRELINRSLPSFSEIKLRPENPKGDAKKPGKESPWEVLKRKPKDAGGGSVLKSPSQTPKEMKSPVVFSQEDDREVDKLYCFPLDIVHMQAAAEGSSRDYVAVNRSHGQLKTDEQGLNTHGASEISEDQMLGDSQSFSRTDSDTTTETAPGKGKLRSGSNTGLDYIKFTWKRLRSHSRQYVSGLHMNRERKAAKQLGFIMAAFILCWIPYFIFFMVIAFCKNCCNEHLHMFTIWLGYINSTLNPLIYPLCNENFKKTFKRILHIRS

5-hydroxytryptamine receptor 7, sequence (P34969 whole entry): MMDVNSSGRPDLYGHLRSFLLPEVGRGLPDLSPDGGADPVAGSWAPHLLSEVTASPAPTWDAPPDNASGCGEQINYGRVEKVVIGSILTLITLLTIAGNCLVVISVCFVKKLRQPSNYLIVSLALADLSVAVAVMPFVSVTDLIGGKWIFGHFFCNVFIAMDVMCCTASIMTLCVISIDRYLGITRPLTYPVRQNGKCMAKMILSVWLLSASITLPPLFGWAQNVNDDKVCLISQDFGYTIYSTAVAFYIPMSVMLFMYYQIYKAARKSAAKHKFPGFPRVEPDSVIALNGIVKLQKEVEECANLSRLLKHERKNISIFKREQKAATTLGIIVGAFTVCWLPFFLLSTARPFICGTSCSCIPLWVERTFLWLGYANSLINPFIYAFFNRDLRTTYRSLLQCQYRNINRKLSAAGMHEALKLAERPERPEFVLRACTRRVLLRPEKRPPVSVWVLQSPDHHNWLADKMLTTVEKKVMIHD
Sodium-dependent serotonin transporter (Rattus norvegicus), sequence (P31652 whole entry): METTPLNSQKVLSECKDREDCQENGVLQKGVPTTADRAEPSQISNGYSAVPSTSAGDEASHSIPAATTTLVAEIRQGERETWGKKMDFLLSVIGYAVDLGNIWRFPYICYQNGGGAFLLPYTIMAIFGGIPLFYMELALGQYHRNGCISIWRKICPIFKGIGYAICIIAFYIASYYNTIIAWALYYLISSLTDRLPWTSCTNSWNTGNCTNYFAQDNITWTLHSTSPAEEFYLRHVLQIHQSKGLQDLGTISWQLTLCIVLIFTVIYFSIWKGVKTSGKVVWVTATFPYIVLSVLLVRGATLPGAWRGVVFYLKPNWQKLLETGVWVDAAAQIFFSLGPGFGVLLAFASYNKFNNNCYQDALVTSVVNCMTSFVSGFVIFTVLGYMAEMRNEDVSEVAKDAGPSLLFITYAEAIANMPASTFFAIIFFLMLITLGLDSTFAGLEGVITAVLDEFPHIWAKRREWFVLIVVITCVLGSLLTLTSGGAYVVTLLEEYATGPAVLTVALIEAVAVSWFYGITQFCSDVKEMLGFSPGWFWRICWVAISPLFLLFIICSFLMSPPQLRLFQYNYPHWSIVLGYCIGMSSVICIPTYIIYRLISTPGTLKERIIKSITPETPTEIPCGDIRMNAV
5-hydroxytryptamine receptor 2A, sequence (P28223 whole entry): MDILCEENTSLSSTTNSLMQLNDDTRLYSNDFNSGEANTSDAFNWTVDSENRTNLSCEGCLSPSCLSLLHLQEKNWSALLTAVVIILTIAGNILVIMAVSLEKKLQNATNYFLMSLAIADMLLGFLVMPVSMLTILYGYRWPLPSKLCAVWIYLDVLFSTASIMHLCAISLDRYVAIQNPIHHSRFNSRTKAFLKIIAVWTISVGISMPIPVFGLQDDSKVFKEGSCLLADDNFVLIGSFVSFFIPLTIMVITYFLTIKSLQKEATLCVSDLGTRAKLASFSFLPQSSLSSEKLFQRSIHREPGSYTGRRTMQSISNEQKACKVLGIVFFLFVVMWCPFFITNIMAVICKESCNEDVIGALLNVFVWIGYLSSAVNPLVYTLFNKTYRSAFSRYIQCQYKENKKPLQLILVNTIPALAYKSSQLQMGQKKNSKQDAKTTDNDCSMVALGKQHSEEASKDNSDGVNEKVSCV

For `CN(C1CCN(CCOc2ccccc2C(C)(C)C)CC1)S(=O)(=O)c1cnn(C)c1`, the inhibition in series [1] is under 20%; in series [5], under 17%; in series [8], under 17%; in series [10], under 64%. Besides, the half-life at 20 µM in [2] was 20 min. For the same compound, the results for the negative-log Ki (pKi) in series [3] and in series [4] were 5.02 and 6.25, respectively. The microsomal CLint at 20 µM in series [6] came to 190 µL/min/mg. For the same compound, the Kb in [7] amounted to 82 nM. For the same compound, in series [9], the Retention_time is 5.22 min.
With `Cn1cc(S(=O)(=O)N(CC2CC2)C2CCN(CCOc3ccccc3-c3ccccc3)CC2)cn1`, the inhibition in series [1] was under 20%; in series [5] it was under 17%; in [8], under 17%; in [10], under 64%. In [2], the half-life at 20 µM is 62 min. Moreover, the pKi in [3] was 6.80; in [4], 7.52. In addition, in [6], the microsomal CLint at 20 µM came to 55.9 µL/min/mg. Moreover, in [7], the antagonist equilibrium constant (Kb) came to 79 nM. Also, in series [9], the Retention_time is on record as 5.46 min.
Regarding `CN(C1CCN(CCOc2ccccc2-c2ccccc2)CC1)S(=O)(=O)c1cnn(C)c1`, the inhibition in series [1] was under 20%; in series [5], under 17%; in series [8], under 17%; in series [10], under 64%. Besides, the half-life at 20 µM in [2] was 26.2 min. For the same compound, the negative-log Ki (pKi) in [3] was 7.10; in series [4], 7.24. The microsomal CLint at 20 µM in [6] was found to be 167 µL/min/mg. In addition, the Kb in series [7] stood at 41 nM. Besides, the Retention_time in [9] is 4.88 min.
As for `Cn1cc(S(=O)(=O)N(CC2CC2)C2CCN(CCOc3ccccc3C(C)(C)C)CC2)cn1`, the inhibition is under 20% in [1], under 17% in series [5], under 17% in [8] and under 64% in [10]. Further, the half-life at 20 µM in [2] was found to be 44.5 min. Also, the negative-log Ki (pKi) is 4.75 in series [3] and 5.83 in series [4]. Besides, in [6], the microsomal CLint at 20 µM was 77.9 µL/min/mg. The Kb in series [7] worked out at 64 nM. In addition, in [9], the Retention_time is 5.74 min.

For orientation: inhibition means how much of the control response was suppressed. The term half-life denotes the time in which the quantity being followed falls by half. One may read the pKi as −log10 of the Ki, conventionally taken in molar units. A higher pKi goes with a small Ki. As a reminder, the Kb is the equilibrium dissociation constant of an antagonist, usually derived from a functional assay.
